Data on 97 molecules can be found in ChEMBL document CHEMBL4513216, “Probing the Open Global Health Chemical Diversity Library for Multistage-Active Starting Points for Next-Generation Antimalarials” (ACS Infect Dis, 2020).

The nature of this data set: Toxicity liver stage against HepG2, at 10uM. The class given is cell-based. Set-up: test concentration 10 uM, cell line HepG2-A16-CD81EGFP. To be noted: human, HepG2-A16-CD81EGFP cells; read-out: INHIBITION
In a few lines: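 Uninfected HepG2-A16-CD81EGFP cells, 3 × 10^3 per well, 1536-well, plated on prespotted compound at 10 μM final, parasite-free screening media added to match infected plates; puromycin 10 μM positive, DMSO 0.5% negative; run in parallel with 48 h PbLuc assay at 37 °C, 5% CO2; viability by CellTiter-Glo luminescence, normalized to controls.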
For the molecule `CC(C)c1nc(C2CCCN(C(=O)CCn3cncn3)C2)no1` (configuration not stated), the cytotoxicity at 10 µM is -21.1%.
Then `Cc1ccccc1CC(=O)N1CCN(C2CCOC2=O)CC1` (configuration not stated), with -8.38%.
On to `Cc1ccccc1CS(=O)(=O)CC(=O)N(C)Cc1cccc(F)c1`, for which the cytotoxicity at 10 µM came to 4.8%.
For the molecule `CC(C)(NC(=O)c1ccc(-c2ccccc2F)s1)C(N)=O`, the cytotoxicity at 10 µM amounted to 12.7%.
With `Cc1ccc2c(c1)C(NC(=O)N(C)C)CC21CCN(C)CC1` (configuration not stated), the cytotoxicity at 10 µM came out at 10.4%.
As to `FC(F)(F)C1CN(Cc2cccc(OCc3ccccn3)c2)CCO1` (configuration not stated), the cytotoxicity at 10 µM amounted to 1.48%.
As for `O=C(NC1CC(=O)N(C2Cc3ccccc3C2)C1)c1csnn1` (configuration not stated), the cytotoxicity at 10 µM is 2.96%.
Turning to `CN1Cc2cnn(CC3CCCC3)c2C(COCC2CC2)C1` (configuration not stated), the cytotoxicity at 10 µM was -1.6%.
For `Cc1ncc2c(n1)CN(CC(=O)Nc1cc(C)on1)CC2`, the cytotoxicity at 10 µM was -12.4%.
For `O=C(Nc1cccc(F)c1)C1CCN(Cc2noc(C3CC3)n2)CC1`, the cytotoxicity at 10 µM was found to be 13.2%.
In the case of `CC(C)CC(NC(=O)CN(C)c1cnccn1)c1cccs1` (configuration not stated), the cytotoxicity at 10 µM is 2.84%.
On to `COc1ccc(C(=O)N2CC[C@@H]3[C@H](CC2)N(C)CCS3(=O)=O)cc1`, for which the cytotoxicity at 10 µM is -117%.
Then `CC(C)CN1C[C@@H]2C[C@H](C(=O)Nc3cccnc3)[C@H](C1)O2`, with 7.8%; and `CCC(OC)C(=O)NCc1cc2n(n1)CCCN(C1CCCCC1)C2` (configuration not stated), with 5.3%; and `CCC(C)NC(=O)c1nnn(-c2cccc3c2CCN(C)C3)c1C` (configuration not stated), with -6.39%.
On to `COc1ccc(CN2C[C@@H](CN(C)C)[C@@H](CO)C2)cc1CN1CCCC1`, for which the cytotoxicity at 10 µM was 4.59%.
Consider `Cc1nccn1CCC1CCN(c2ccncn2)CC1`, for which the cytotoxicity at 10 µM is -9.14%.
Then `COc1ccc(F)cc1C(C)NC(=O)NCCCn1cncn1` (configuration not stated), with -17.8%; and `O=C(COc1ccc(Cl)cc1)N1CCOCC1c1ncon1` (configuration not stated), with -21%; and `CCn1ccnc1CN(C)c1nc(-c2ccc(Cl)cc2)nc2c1CNC2`, with -12.7%.
Regarding `CCOc1cc(C)nc(N2CCN(C(=O)CC)CC2)n1`, the cytotoxicity at 10 µM was -6.68%.
As to `COCC(=O)N[C@H](C)c1c(-c2ccc(Cl)cc2)noc1C(=O)O`, the cytotoxicity at 10 µM was 1.05%.
Regarding `NC(=O)CN1CC2(CCC1=O)CCN(Cc1ccc(F)cc1Cl)CC2`, the cytotoxicity at 10 µM came to 3.59%.
On to `CC(C)N(C)[C@@H]1CCN(C(=O)[C@H]2CCCO2)[C@H]1Cc1cnn(C)c1`, for which the cytotoxicity at 10 µM turned out to be 0.428%.
`COCC(=O)N1C[C@@H](c2cccc(OC)c2)[C@@]2(CCCCC(=O)N2)C1`: the cytotoxicity at 10 µM came out at 1.62%.
`CC(C)n1cc(C(=O)N2CCC(n3cc(C(C)(C)C)nn3)CC2)cn1`: the cytotoxicity at 10 µM was found to be 1.19%.
With `CNC(=O)CN1CCC2(CC1)C[C@@H](O)[C@H](c1ccccc1)NC2=O`, the cytotoxicity at 10 µM was -32.2%.
`Cc1cc(Br)c(O)c(C(=O)N2CCC(CN3CCCCCC3)CC2)c1`: the cytotoxicity at 10 µM stood at 8.29%.
With `Cc1ccc(CN2CCCN(Cc3cscn3)CC2)cc1`, the cytotoxicity at 10 µM was -8.47%.
Consider `Cc1ccc(C(=O)NCCS(=O)(=O)N2CCSCC2)o1`, for which the cytotoxicity at 10 µM worked out at 6.13%.
As for `CCc1ccc2nc(C)cc(C(=O)N[C@@H]3CNC[C@H]3O)c2c1`, the cytotoxicity at 10 µM was -11%.
Turning to `CN(C)CCNC(=O)c1noc2c1CN(C(=O)N(C)C)CC2`, the cytotoxicity at 10 µM was 10.6%.
As to `CN(C)C(=O)CNC(CC(F)(F)F)c1ccc(Cl)cc1` (configuration not stated), the cytotoxicity at 10 µM is -3.53%.
`Cc1cccc(C)c1NC(=O)CC(CN1CCN(C)CC1)C(=O)O` (configuration not stated): the cytotoxicity at 10 µM is -3.68%.
As for `CCOCC(=O)N1CCC(c2nccn2CC2CC2)CC1`, the cytotoxicity at 10 µM is -7.18%.
Regarding `O=C(NC1CC1)C1(Cc2ccccc2-c2ccncc2)CCOCC1`, the cytotoxicity at 10 µM was -3.83%.
Turning to `CCc1ccc(CN2CCC3(CC2)NC(=O)CC3c2ccncc2)o1` (configuration not stated), the cytotoxicity at 10 µM was 1.83%.
The same measure for `CC(Cn1ccnc1)NC(=O)N1CCN(Cc2ccsc2)CC1` (configuration not stated): -6.33%.
The same measure for `COCc1nc2c(o1)CN(C(=O)NCc1ccccc1)C2`: 10.6%.
Consider `CN1CCCC(CNC(=O)N(C)Cc2ccc(Cl)c(F)c2)C1` (configuration not stated), for which the cytotoxicity at 10 µM stood at 1.36%.
As for `O=C(Nc1ccc2c(c1)C(=O)NC2=O)c1cccs1`, the cytotoxicity at 10 µM was -4.08%.
Regarding `CN(Cc1ccncc1)C1COC2(CCN(c3ncc(F)cn3)CC2)C1` (configuration not stated), the cytotoxicity at 10 µM amounted to 6.95%.
Regarding `Cc1nn(C)c(Oc2cccc(F)c2)c1NC(=O)C1CCCO1` (configuration not stated), the cytotoxicity at 10 µM is -7.64%.
For the molecule `c1cnn(CC2CN(Cc3ccc(-n4ccnc4)cc3)CCO2)c1` (configuration not stated), the cytotoxicity at 10 µM is -3.12%.
For `CC(C)c1nn(C)c(N(C)C)c1CNCc1cccc2cccnc12`, the cytotoxicity at 10 µM was -11.2%.
Regarding `CCn1cnnc1CNC(=O)NC(c1cccs1)C1CCCC1` (configuration not stated), the cytotoxicity at 10 µM was -11.2%.
With `Cc1cccc(Cc2cc(C)nc(C3CCCNC3)c2)c1` (configuration not stated), the cytotoxicity at 10 µM stood at 1.58%.
Then `COc1cc(C)ccc1OCCC(=O)N1CCC(N2CC=CC2)C1` (configuration not stated), with 6.99%.
Consider `Cn1cc(C(=O)Nc2cc(F)ccc2OCC2CCCO2)ccc1=O` (configuration not stated), for which the cytotoxicity at 10 µM was -7.09%.
Consider `COc1ccccc1OCCCN(C)c1cc(C)nc(N)n1`, for which the cytotoxicity at 10 µM was 1.39%.
Then `c1cc(CN2CC[C@@H]3CN(c4cnccn4)C[C@@H]3C2)ccn1`, with -119%; and `Cc1nc(CN2C(=O)COC3(CCN(C)CC3)C2C)cs1` (configuration not stated), with -128%.
As to `Cc1nnc(N2CCNCC2)c(C(N)=O)c1C`, the cytotoxicity at 10 µM was 3.52%.
As to `CC(C)Oc1ccccc1NC(=O)N1CCC(n2cncn2)CC1`, the cytotoxicity at 10 µM is -3.67%.
Turning to `O=C1Nc2ccccc2CNC12CCN(CC1CC1)CC2`, the cytotoxicity at 10 µM is 6.03%.
As to `Cc1ccc(CN2CCC3(CC(=O)N(c4ccc5c(c4)OCO5)C3)C2)o1` (configuration not stated), the cytotoxicity at 10 µM was -70.2%.
Take `Cc1nn(C)cc1C(C)Nc1ncnc2sccc12` (configuration not stated): the cytotoxicity at 10 µM was 14.1%.
In the case of `CCc1c(C(=O)O)nnn1-c1cc(C)cc(C)c1`, the cytotoxicity at 10 µM is -6.69%.
Turning to `Cc1cc(NCCNS(=O)(=O)c2cn(C)nc2C)c2ccccc2n1`, the cytotoxicity at 10 µM stood at 1.78%.
The same measure for `Cc1cccc(CNC[C@H]2Cn3ccnc3CO2)n1`: 3.15%.
On to `CC[C@@H]1N(CC2CCC2)CCC[C@]12CCC(=O)N2Cc1ccncc1`, for which the cytotoxicity at 10 µM came to 7.12%.
`O=C1COc2cc(C(=O)NS(=O)(=O)c3ccc(F)cc3F)ccc2N1`: the cytotoxicity at 10 µM was -6.21%.
Then `CCCn1ncc(C(=O)N2CCN(C3CCCC3)CC2)c1C`, with -151%; and `Cc1ccoc1C(=O)N1CCNCC1C(=O)NCc1ccncc1` (configuration not stated), with 6.03%.
As to `O=C(c1cnco1)N1CCC(Cc2ccc3ncccc3c2)CC1`, the cytotoxicity at 10 µM was determined as 7.22%.
On to `O=C1CCC2(CCC(NC3CCOC3)CC2)N1Cc1ccccc1` (configuration not stated), for which the cytotoxicity at 10 µM was -5.54%.
Turning to `Cn1ncc2c(=O)[nH]c(CN3CCCC3CCc3ccccc3)nc21` (configuration not stated), the cytotoxicity at 10 µM is -8.21%.
With `CCn1nc(C)cc1C(=O)OCCNc1ncnc2ccccc12`, the cytotoxicity at 10 µM is 61.8%.
As for `O=C(CN1CCS(=O)(=O)CC1)NCc1ccccc1F`, the cytotoxicity at 10 µM is 6.32%.
In the case of `CN(C)CCO[C@@H]1CC[C@H]2[C@H]1OCCN2C(=O)c1ccncc1`, the cytotoxicity at 10 µM amounted to 5%.
In the case of `O=C(CN1C=Nc2ccccc2S1(=O)=O)NCc1ccccc1F`, the cytotoxicity at 10 µM is -3.73%.
Regarding `CNC(=O)CNC1CC2(CCN(c3ncccn3)CC2)c2ccccc21` (configuration not stated), the cytotoxicity at 10 µM came to 4.68%.
The same measure for `Cc1cc(NC(=O)NCCc2cccnc2)n(C)n1`: -3.86%; for `COc1cc2c(cc1OC)CCN(C(=O)Cn1nc(C)cc1C)CC2`: 2.63%; for `O=C(C1CCCCC1)N1CCCC([C@@H]2C[C@H](C(F)F)n3ncnc3N2)C1` (some centres not stated): 1.4%.
Consider `CN1CCCCC1CCC(=O)NCCCn1ncc2ccccc21` (configuration not stated), for which the cytotoxicity at 10 µM is -13.3%.
Regarding `CCn1c(C)cc(C(=O)N2CCC(NC(=O)c3cc(C)no3)CC2)c1C`, the cytotoxicity at 10 µM was -1.1%.
Take `Cc1nn2c(N3CCC(O)C3)cc(-c3ccccc3)nc2c1C` (configuration not stated): the cytotoxicity at 10 µM is -11.5%.
Take `Cc1cc(C)n(CC2CN(Cc3cscn3)CCO2)n1` (configuration not stated): the cytotoxicity at 10 µM is -2.68%.
For `O=S(=O)(c1ccccc1)N1CCCC(c2nccs2)C1` (configuration not stated), the cytotoxicity at 10 µM is -23.4%.
In the case of `O=c1[nH]c(-c2ccccn2)nc2c1CCN(Cc1cccc(O)c1)C2`, the cytotoxicity at 10 µM is -17.6%.
`O=C(NC1CCCCC1)NC1CCCc2c1cnn2CCO` (configuration not stated): the cytotoxicity at 10 µM came out at 8.39%.
For the molecule `Cn1ccc(C(=O)NCc2ccc(N3CCOCC3)nc2)cc1=O`, the cytotoxicity at 10 µM is -14.3%.
For `Cc1ccc(S(=O)(=O)NCC(O)c2ccoc2)s1` (configuration not stated), the cytotoxicity at 10 µM was -8.18%.
Then `CSCC(=O)Nc1nccn1Cc1ccc(Br)cc1`, with -45.8%; and `Cn1cnc2c1C(COCc1ccccc1)N(Cc1ccccn1)CC2` (configuration not stated), with 9.82%.
Then `CC(Cn1cccn1)NC(=O)NCCc1ccsc1` (configuration not stated), with -14.8%; and `CCS(=O)(=O)c1nnc([C@@H](N)Cc2ccccc2)o1`, with 6.99%; and `Cc1noc(C)c1CN1CC[C@H]2OCC[C@@]2(C(=O)N2CCCO2)C1`, with 1.59%.
`Cc1cccc2c1cnn2CCCNC(=O)C1CC1`: the cytotoxicity at 10 µM worked out at 5.01%.
`CCc1c(O)nc(SCC(=O)N(CC)CC)n(C(C)CC)c1=O` (configuration not stated): the cytotoxicity at 10 µM was -6.65%.
With `CC(C)[C@H](NS(C)(=O)=O)C(=O)NCc1cc(-c2ccco2)n[nH]1`, the cytotoxicity at 10 µM is -9.13%.
In the case of `CC(C)CN1CCS(=O)(=O)[C@@H]2CCN(S(=O)(=O)C3CC3)CC[C@@H]21`, the cytotoxicity at 10 µM was found to be 7.8%.
As to `O=C(CC1CNCCO1)N1CCC(c2cc(N3CCCC3)ncn2)CC1` (configuration not stated), the cytotoxicity at 10 µM is 5.81%.
On to `C1CC(N2C[C@@H]3COC[C@]3(COCC3CCOCC3)C2)C1`, for which the cytotoxicity at 10 µM is -111%.
With `CCOc1ccccc1OC1CCN(Cc2ccn(C)c(=O)c2)CC1`, the cytotoxicity at 10 µM amounted to 3.91%.
As for `COc1cc(C)c(C(C)NC(=O)Nc2nnc(C)s2)cc1OC` (configuration not stated), the cytotoxicity at 10 µM was 1.03%.
